Screening results (PubChem BioAssay)
Hits are enriched below; roughly 3% of the tested compounds scored in any of these assays.
Exocytosis inh: LAMP-1 surface exposure blockers, TALL-104 cells – cell-based, flow cytometry, MLPCN library, primary screen; inhibition, % at 10 µM; TALL-104 LAMP-1 surface exposure; cells stimulated with thapsigargin and PMA; AID 651702, 2012; actives 0.66% (n = 360,000);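 active means inhibition above about 55%, limit read from the data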
hiPSC survival: enhancers of single-cell hiPSC survival, primary screen, ATPlite luminescence. survival enhancement, % at 20 µM. actives 0.044% (n = 360,000). 100% = ROCK inhibitor wells, 0% = DMSO. AID 602274, 2012; in the data active means survival enhancement above about 18%;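 further: cells exposed to compounds for 16 hours before the ATP read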
UBC13 polyUb: UBC13 polyubiquitin chain formation inhibitors, primary screen, biochemical, TR-FRET, uHTS; Ubiquitin-conjugating enzyme E2 N (Homo sapiens), P61088; inhibition, % at 20 µM; actives 0.47% (n = 330,000); AID 485273, 2010; in the data active means inhibition above about 45%, passing the limit was not always enough
MIN6 prolif: inducers of MIN6 beta-cell proliferation, primary screen, ATP luminescence, uHTS; proliferation, % at 10 µM; MIN6 cells proliferation, ATPlite luminescence, 48 h; cells starved in 0.2% serum; 100% = growth in 10% serum; AID 2380, 2010; actives 0.29% (n = 330,000);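 active means compounds whose signal lies at least 3.5 SD above the mean of all wells on their plate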;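 further: 0% = DMSO-treated cells in low-serum medium and 100% = 10% serum control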
MPTP block: mitochondrial permeability transition pore inhibitors, primary screen, biochemical, isolated mouse mitochondria, absorbance | inhibition, % at 10 µM | AID 602449, 2012 | actives 1.4% (n = 360,000) | Ca2+ swelling absorbance, 30 min;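 active means inhibition of 50% or more, scaled per plate between neutral and stimulator controls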;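 further: 0% = DMSO wells given calcium and 100% = 1 mM EGTA wells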
Apaf-1 inh: inhibitors of human Apaf-1 apoptosome, primary screen, biochemical, DEVD-Rh110 fluorescence, uHTS; inhibition, % at 20 µM; Apoptotic protease-activating factor 1 (Homo sapiens), O14727; actives 0.71% (n = 330,000); reconstituted apoptosome caspase-3 activity; AID 489030, 2010; active means inhibition of at least 40% at 20 µM;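 further: plate controls were DMSO wells for no effect and DEVD-CHO caspase inhibitor wells for full effect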
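Assay system – apoptosome proteins · Medium – Hepes buffer, pH 7.5 · Also added – cytochrome c with DEVD-Rh110 · Timing – 30 min compound preincubation, 50 min activation, room temperature · Detection – Rh110 fluorescence, excitation 480 nm, emission 540 nm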
Apaf-1 inh conf: Apaf-1 inhibitors, single-dose retest, confirmation, biochemical, fluorescence, DEVD-Rh110, 20 µM. reconstituted apoptosome, caspase-3 DEVD-Rh110 fluorescence. actives 25% (n = 1,800). inhibition, % at 20 µM. shares compounds with Apaf-1 inh;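 active means mean inhibition of at least 40% at 20 µM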;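 further: plate controls were DMSO wells for no effect and DEVD-CHO caspase inhibitor control wells for full effect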
Rh110 interf inh: Rh110 fluorescence interference by putative Apaf-1 inhibitors, confirmation, artefact control for Apaf-1 inhibitor project, biochemical, 20 µM. quenched caspase reaction. activation (fluorescence interference), % at 20 µM. AID 504615, 2011. 1,800 tested, under 10 active. shares compounds with Apaf-1 inh;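 active means signal rise of 40% or more at 20 µM, treated as a fluorescence artifact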
Apaf1 inh interf: fluorescence interference of Apaf-1 inhibitor hits, dose response, artefact control for Apaf-1 inhibitor project | shares compounds with Apaf-1 inh | fluorescence interference counterscreen, Apaf-1 assay format | IC50, µM | 460 tested, under 10 active | AID 588538, 2011; call rule not given here
* marks the source's active call; other numbers are inactive results; ? = inconclusive; / = no result shown.

SMILES | Exocytosis inh | hiPSC survival | UBC13 polyUb | MIN6 prolif | MPTP block | Apaf-1 inh | Apaf-1 inh conf | Rh110 interf inh | Apaf1 inh interf
O=C(CNc1cccc2ccccc12)N/N=C/c1ccccn1 | 0.3 | 1.5 | -57.0 | -2.0 | 1.6 | 48.2* | 14.6 | 2.9 | /
COc1ccc(OCc2cc(C(=O)NC3CCOCC3)no2)c2ccccc12 | 3.0 | 0.1 | -17.6 | -0.1 | 0.0 | 40.6* | 37.3 | -3.0 | /
Fc1ccc(Nc2nnc(-c3ccncc3)s2)cc1Cl | 2.0 | 1.4 | / | / | 7.5 | / | / | / | /
Cc1cccc(OCc2nc3c4c(ncn3n2)-c2ccccc2CC42CCCC2)c1 | ? | -0.5 | -4.6 | 0.0 | 4.9 | -1.6 | / | / | /
C=CCOc1c(Cl)cc(CNc2ccc(N(C)C)cc2)cc1OC | 2.6 | -4.0 | -10.0 | -6.3 | -3.3 | 63.8* | 19.4 | 2.8 | /
CC(C)c1ccc(NC(=O)COC(=O)[C@@H]2CCCN2C(=O)c2cccs2)cc1 | 4.4 | 1.3 | 4.9 | -3.7 | 0.5 | 24.2 | / | / | /
Cc1ccc(Cc2c(-c3cccc(Br)c3)nc3cc(C)c(Br)c(C)n23)cc1 | -0.5 | -0.4 | / | / | 1.0 | / | / | / | /
Fc1ccc(CNC(=S)NCc2ccccc2)cc1 | 2.9 | -0.4 | 0.3 | 0.1 | 1.7 | 10.3 | / | / | /
O=C(Nc1nnc(-c2ccc(F)cc2)s1)Nc1ccccc1F | -7.6 | 1.0 | -2.4 | 5.6 | 4.0 | -20.6 | / | / | /
CS(=O)(=O)c1nc(-c2ccc(Br)cc2)cc(-c2ccccc2)c1C#N | 32.8 | -4.6 | 10.5 | -5.6 | 1.0 | 47.4* | 59.1* | 3.5 | >100
O=C(N/N=C/c1nn(-c2ccccc2)cc1-c1ccc(Cl)cc1)c1ccncc1 | / | / | -17.1 | -5.9 | / | 16.7 | / | / | /
Cc1ccc(-c2nnc(CSc3nnc(COc4cccc5ccccc45)n3-c3ccccc3)o2)cc1 | 2.3 | 11.3 | 5.7 | -3.2 | -0.5 | 44.5* | 47.2* | -3.1 | >100
CCCS(=O)(=O)NC(=O)C1(C)CCN1C(=O)Cc1ccc(Cl)cc1Cl (configuration not stated) | ? | -0.4 | / | / | 0.4 | / | / | / | /
CCCCN(CC)c1nc(N)c2c(N)nc(OCC)cc2c1C#N | 7.5 | 1.7 | -13.2 | 7.1 | 10.5 | 97.8* | 15.5 | 11.4 | /
Brc1cccc(-c2nc3c4ccccc4ccn3c2Cc2ccccc2)c1 | -2.5 | -0.2 | / | / | 2.9 | / | / | / | /
O=C(Cc1c[nH]c2ccccc12)N1CCN(S(=O)(=O)c2cccc(Cl)c2Cl)CC1 | -5.6 | -0.5 | -0.5 | -6.1 | -0.9 | 18.7 | / | / | /
Cn1c(C(=O)N2CCN(c3nc4ccccc4s3)CC2)cc2sccc21 | -0.6 | 0.7 | 6.6 | -3.2 | 1.0 | 40.7* | 33.4 | 2.9 | /
Cc1ccc(C)c(NC(=O)CSc2nc(N)c(NC(=O)c3cccs3)c(=O)[nH]2)c1 | -4.1 | -0.2 | / | / | -1.3 | / | / | / | /
O=c1[nH]c(Nc2ccccc2)cc2ccccc12 | -1.3 | -4.3 | -42.7 | -0.4 | -2.0 | 96.1* | 93.8* | -1.0 | >100
O=C(NCCC(=O)N1CCN(c2cccc(Cl)c2)CC1)c1ccc(Br)cc1 | -2.1 | 2.0 | 26.9 | -1.8 | 0.5 | 43.9* | 35.5 | 13.3 | /
Cc1nc2ccccc2n1CC(=O)NN | -2.0 | -0.8 | 1.0 | 3.7 | 1.8 | -4.5 | / | / | /
Nc1ccc(N2CCOCC2)c2nonc12 | -0.1 | 0.6 | -49.4 | -2.9 | 2.8 | 84.2* | 32.8 | -5.8 | /
COCCn1c(SCC(=O)NNC(=O)c2cc(Cl)ccc2OC)nnc1-c1ccncc1 | 0.0 | -0.4 | 35.1 | -3.4 | -2.9 | 48.7* | 36.5 | 11.4 | /
COc1ccc(-c2nc3nc(C)c(Cc4ccccc4)c(=O)n3[nH]2)cc1 | 0.7 | -2.2 | -11.9 | -2.3 | 10.8 | 49.5* | 46.7* | 1.1 | /
O=C(Nc1ccc2c(c1)OCCO2)c1ccc(Cl)c(Cl)c1 | 6.3 | -0.4 | -9.3 | -2.3 | 0.1 | 5.6 | / | / | /
SMILES | Exocytosis inh | hiPSC survival | UBC13 polyUb | MIN6 prolif | MPTP block | Apaf-1 inh | Apaf-1 inh conf | Rh110 interf inh | Apaf1 inh interf
CSc1cccc(NC(N)=O)c1 | 6.4 | 0.0 | -1.1 | -2.7 | 1.6 | -4.5 | / | / | /
COc1ccc(/C=C2\SC(=S)N(CCC(=O)N3CCOCC3)C2=O)cc1 | -1.7 | -0.1 | -7.2 | -0.7 | -0.1 | 6.3 | / | / | /
CCC(CO)Oc1cc(NCc2cccnc2)c2ncn(C(C)C)c2c1 (configuration not stated) | -3.0 | 0.3 | -9.6 | 0.4 | -1.5 | 62.5* | 24.6 | -0.6 | /
CCOc1ccc(Br)cc1CC(=O)O | -1.2 | 0.7 | 5.1 | -1.4 | -0.8 | -14.8 | / | / | /
COc1cc(NC(C)CCCN)c2ncccc2c1Oc1ccccc1 (configuration not stated) | -2.4 | 2.7 | 1.4 | 0.0 | 1.8 | 70.0* | 32.4 | 2.4 | /
Oc1ccc(/C=N/N2CCCCC2)c(O)c1O | -6.0 | 0.2 | 7.5 | -6.9 | 0.7 | 69.6* | 18.8 | 2.9 | /
CN(CCO)c1nc(N)c2c(N)nc3c(c2c1C#N)CC(=O)N3C1CCCC1 | / | / | -47.7 | -2.2 | / | 98.3* | 21.4 | -0.6 | /
CN(C)c1ncnc2c1ncn2[C@H]1CN(Cc2cccs2)C[C@@H](CO)O1 | -2.9 | 0.8 | / | / | -0.9 | / | / | / | /
Fc1cccc(C2NN=C(c3ccccc3)S2)c1 (configuration not stated) | -1.8 | -0.3 | 5.8 | -4.0 | -0.8 | -13.7 | / | / | /
O=C1CC(=Nc2ccccc2)NN1c1ccccc1 | -0.2 | -2.3 | -3.5 | -5.7 | 37.6 | 66.1* | 18.9 | 8.0 | /
CC(=O)Oc1ccc(N(C(C)=O)S(=O)(=O)c2ccc(C)cc2C)c2ccccc12 | 10.9 | 0.5 | 4.5 | -4.0 | 2.2 | 6.1 | / | / | /
